≈ marks a conversion by molar mass, not a printed value.
Key:
[1] = tested on: Hepatitis B virus; experiment: Antiviral activity against HBV infected in NOD.CB17-Prkdc-scid/J hydrodynamic injection mouse model expressing HBV genotype D assessed as log reduction in HBV DNA at 30 mg/kg,po QD for 7 days by qPCR method relative to control; type: functional; conditions: time 7 day
Method in brief: (§1)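 Six-week-old female NOD.CB17-Prkdcscid/J mice received an HBV plasmid by hydrodynamic tail-vein injection (1.6 mL within 5 s). Seven days after injection (day 0), oral gavage dosing began at 3, 10 or 30 mg/kg once or twice daily; controls received vehicle by gavage. Serum was taken on day 0 (predose) and day 7, and HBV DNA was measured in total extracted nucleic acid by qPCR.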

[2] = Metabolic stability in CD-1 mouse liver microsomes assessed as half life at 0.3 uM and measured upto 1 hrs; type: ADME, Microsome
Method in brief: (§2)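 Compound at 0.3 μM final was incubated with human or mouse liver microsomes at 0.5 mg/mL in 100 mM potassium phosphate pH 7.4 with 1 mM NADPH at 37 °C. T1/2 = ln(2)/k. CLint = (0.693/t1/2)/0.5 mg/mL microsomal protein.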

[3] = tested on: Hepatitis B virus; experiment: Antiviral activity against HBV infected in NOD.CB17-Prkdc-scid/J hydrodynamic injection mouse model expressing HBV genotype D assessed as log reduction in HBV DNA at 10 mg/kg,po BID for 7 days by qPCR method relative to control; type: functional; conditions: time 7 day; method in brief: as §1
[4] = Metabolic stability in human liver microsomes assessed as half life at 0.3 uM and measured upto 1 hrs; type: ADME, Microsome; method in brief: as §2
[5] = Aqueous solubility of compound at pH 7.4; type: physicochemical; conditions: buffer
Method in brief: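 A 10 mM DMSO stock was diluted into PBS pH 7.4 to 200 μM compound, 2% DMSO final, and shaken 18–24 h at 22 °C. Samples were filtered by centrifugation and the filtrate quantified by UPLC-UV/MS against a standard curve of 4–200 μM in DMSO.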

[6] = AUC (0-infinity) in CD-1 mouse at 10 mg/kg, po; type: ADME, organism-based; design: time infinity, dose 10 mg/kg, route po; conditions: in vivo
Method in brief: (§3)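 Female CD-1 mice were dosed 2.0 mg/kg IV or 10 mg/kg PO in 40% PEG400/5% EtOH/55% water. Serial blood was taken at 5 min (IV), 15 min (PO), 30 min, and 2, 4, 8, 12 and 24 h into K2EDTA, and plasma was prepared. Plasma levels were measured by LC-MS/MS against spiked plasma standards of 0.5–8000 ng/mL. Parameters came from non-compartmental analysis.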

[7] = Cmax in CD-1 mouse at 10 mg/kg, po; type: ADME, organism-based; design: dose 10 mg/kg, route po; conditions: in vivo; method in brief: as §3
[8] = in vitro; conditions: human, liver microsomes
[9] = in vitro; conditions: CD-1, mouse, liver microsomes
[10] = Metabolic stability in human liver microsomes assessed as parent compound remaining at 0.3 uM and measured after 1 hrs; type: ADME, Microsome; conditions: read-out: Stability
[11] = tested on: Hepatitis B virus; experiment: Antiviral activity against HBV infected in NOD.CB17-Prkdc-scid/J hydrodynamic injection mouse model expressing HBV genotype D assessed as log reduction in HBV DNA at 3 mg/kg,po BID for 7 days by qPCR method relative to control; type: functional; conditions: time 7 day; method in brief: as §1
[12] = tested on: Hepatitis B virus; experiment: Antiviral activity against HBV infected in HepDE19 cells assessed as inhibition of HBV DNA; type: functional, organism-based
Method in brief: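 HepDE19 cells (HepG2-derived, HBV genotype D ayw, Tet-off CMV) seeded at 50,000 cells/well with tetracycline 1 μg/mL overnight. Next day switched to tet-free medium for 4 h, then given compound from 10 μM in a ½-log 8-point series, in duplicate, 0.5% DMSO final. After 7 days at 37 °C, intracellular rcDNA was read by bDNA. EC50 from a 4-parameter fit vs DMSO wells; mean of ≥2 experiments.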

[13] = Cytotoxicity against human HepDE19 cells assessed as reduction in cell viability upto 25 uM; type: toxicity, cell-based; conditions: hepde19, 25 µM
Method in brief: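 Run on HepDE19 replicate plates seeded at 5,000 cells/well after tetracycline removal. Cells were exposed to compound for 4 days at 37 °C, 5% CO2. Viability was read as intracellular ATP by CellTiter-Glo luminescence, expressed as % of DMSO controls. CC50 came from a 4-parameter curve fit, as the mean of ≥2 experiments.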

[14] = Metabolic stability in CD-1 mouse liver microsomes assessed as parent compound remaining at 0.3 uM and measured after 1 hrs; type: ADME, Microsome; conditions: read-out: Stability
[15] = tested on: Hepatitis B virus; experiment: Antiviral activity against HBV infected in NOD.CB17-Prkdc-scid/J hydrodynamic injection mouse model expressing HBV genotype D assessed as log reduction in HBV DNA at 30 mg/kg,po BID for 7 days by qPCR method relative to control; type: functional; conditions: time 7 day; method in brief: as §1
[16] = Half life in CD-1 mouse at 10 mg/kg, po or 2 mg/kg, iv; type: ADME, organism-based; conditions: in vivo; method in brief: as §3
[17] = tested on: Hepatitis B virus; experiment: Antiviral activity against HBV infected in NOD.CB17-Prkdc-scid/J hydrodynamic injection mouse model expressing HBV genotype D assessed as log reduction in HBV DNA at 100 mg/kg,po QD for 7 days by qPCR method relative to control; type: functional; conditions: time 7 day
[18] = tested on: Hepatitis B virus; experiment: Antiviral activity against HBV infected in NOD.CB17-Prkdc-scid/J hydrodynamic injection mouse model expressing HBV genotype D assessed as log reduction in HBV DNA at 10 mg/kg,po QD for 7 days by qPCR method relative to control; type: functional; conditions: time 7 day; method in brief: as §1
[19] = tested on: Hepatitis B virus; experiment: Antiviral activity against HBV infected in NOD.CB17-Prkdc-scid/J hydrodynamic injection mouse model expressing HBV genotype D assessed as log reduction in HBV DNA at 3 mg/kg,po QD for 7 days by qPCR method relative to control; type: functional; conditions: time 7 day; method in brief: as §1

| Structure (SMILES) | solubility [5] [µM] | AUC [6] [ng·h/mL] | Cmax [7] [ng/mL] | microsomal CLint at 1 h, 0.3 µM [8] [µL/min/mg] | microsomal CLint at 1 h, 0.3 µM [9] [µL/min/mg] | EC50 [12] [nM] | half-life [16] [h] | further results |
| --- | --- | --- | --- | --- | --- | --- | --- | --- |
| Cn1c(Cl)c2c(c1C(=O)Nc1ccc(F)c(Cl)c1)CC[C@@H]2NC(=O)OCc1c[nH]nn1 | < 4 | 30600 | 2510 | 11.2 | 20.2 | 14 | 3.5 |  |
| O=C(Nc1cc(F)c(F)c(F)c1)c1ccc(F)c(S(=O)(=O)N2CCC(O)CC2)c1 |  |  |  |  |  | 650 |  |  |
| CCOC(=O)C1=C(CN2CCOCC2)NC(c2nccs2)=NC1c1ccc(F)cc1Br (stereo unspecified) |  |  |  |  |  | 110 |  |  |
| Cn1cnc(COC(=O)N[C@H]2CCc3c(C(=O)Nc4ccc(F)c(Cl)c4)ccc(F)c32)n1 |  | 9870 | 1610 | 6.2 | 20.6 | 77 | 2.5 | half-life at 0.3 µM [2]: 1.23 h; log(activity) [3]: 0.6; half-life at 0.3 µM [4]: 3.22 h; log(activity) [17]: 1; remaining at 1 h, 0.3 µM [10]: 83%; remaining at 1 h, 0.3 µM [14]: 56%; log(activity) [15]: 2.1 |
| O=C(NCc1cnc(C(F)(F)F)s1)c1ccc2c(c1)NC(=O)c1ccccc1S2(=O)=O [VEBICORVIR] |  |  |  |  |  | 250 |  |  |
| Cn1cc2c(c1C(=O)Nc1ccc(F)c(Cl)c1)CC[C@@H]2NC(=O)OCc1c[nH]nn1 | 10 (≈ 4.33 µg/mL) | 60600 | 4530 | 7.9 | 21.6 | 57 | 5.8 | log(activity) [1]: 2; log(activity) [18]: 1.5; log(activity) [19]: 0.8 |
| Cc1c2c(c(C(=O)Nc3ccc(F)c(Cl)c3)n1C)CC[C@@H]2NC(=O)OCc1ncn(C)n1 | 5 (≈ 2.3 µg/mL) |  |  | 12.7 | 52.8 | 114 |  |  |
| C[C@H](NS(=O)(=O)c1cc(C(=O)Nc2ccc(F)c(C#N)c2)n(C)c1)C(F)(F)F [BERSACAPAVIR] |  |  |  |  |  | 45 |  |  |

Second part, led by results:

| solubility [5] [µM] | AUC [6] [ng·h/mL] | Cmax [7] [ng/mL] | microsomal CLint at 1 h, 0.3 µM [8] [µL/min/mg] | microsomal CLint at 1 h, 0.3 µM [9] [µL/min/mg] | EC50 [12] [nM] | half-life [16] [h] | Structure (SMILES) | further results |
| --- | --- | --- | --- | --- | --- | --- | --- | --- |
| 24 (≈ 10.7 µg/mL) | 46700 | 4270 | 5.4 | 12.2 | 52 | 2.6 | Cn1cnc(COC(=O)N[C@H]2CCc3c2cn(C)c3C(=O)Nc2ccc(F)c(Cl)c2)n1 | log(activity) [1]: 1.8; half-life at 0.3 µM [2]: 1.9 h; log(activity) [3]: 1.9; half-life at 0.3 µM [4]: 4.27 h; remaining at 1 h, 0.3 µM [10]: 87%; log(activity) [11]: 0.8; Activity [13]: Non-Toxic; remaining at 1 h, 0.3 µM [14]: 81%; log(activity) [15]: 2.5 |
|  |  |  |  |  | 50 |  | COC(=O)C1=C(CN2CCOC[C@H]2C(=O)O)NC(c2nccs2)=N[C@H]1c1ccc(F)cc1Br |  |
| < 4 |  |  | 8.5 | 31.4 | 12 |  | Cn1cnc(COC(=O)N[C@H]2CCc3c2c(Br)n(C)c3C(=O)Nc2ccc(F)c(Cl)c2)n1 |  |
| 5 (≈ 2.41 µg/mL) |  |  | 8.8 | 33.8 | 13 |  | Cn1cnc(COC(=O)N[C@H]2CCc3c2c(Cl)n(C)c3C(=O)Nc2ccc(F)c(Cl)c2)n1 |  |
| < 4 |  |  | 8.6 | 29.7 | 11 |  | Cn1c(Cl)c2c(c1C(=O)Nc1ccc(F)c(Cl)c1)CC[C@@H]2NC(=O)OCc1nc[nH]n1 |  |
| < 4 |  |  | 24.4 | 38.4 | 52 |  | Cn1cc(COC(=O)N[C@H]2CCc3c2cn(C)c3C(=O)Nc2ccc(F)c(Cl)c2)nn1 |  |
| 23 (≈ 9.96 µg/mL) | 40700 | 3860 | 4.1 | 12.3 | 50 | 4.8 | Cn1cc2c(c1C(=O)Nc1ccc(F)c(Cl)c1)CC[C@@H]2NC(=O)OCc1nc[nH]n1 | log(activity) [18]: 0.6 |
|  |  |  |  |  | 3500 |  | Cn1cnc(COC(=O)N[C@@H]2CCc3c2cn(C)c3C(=O)Nc2ccc(F)c(Cl)c2)n1 | Activity [13]: Non-Toxic |

From ChEMBL document CHEMBL5104109, “The identification of highly efficacious functionalised tetrahydrocyclopenta[c]pyrroles as inhibitors of HBV viral replication through modulation of HBV capsid assembly” (RSC Med Chem, 2022)
